Series [1] has as its system F9 cells. The experiment in a line: Cell permeability assay in F9 cells, mass-spectrometry. It is filed as in vitro ADME, mouse. The note with it: 2 hours incubation, washed cells. Put shortly: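 F9 cells exposed to test compound for 2 h, with DMSO as control, then extensively washed and lysed immediately. Lysate mixed with 4 volumes acetone at −20 °C for 6 h, precipitate removed by centrifugation, supernatant lyophilized and redissolved in methanol. Compound detected by mass spectrometry against pure compound and untreated-cell lysate as m/z references.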

In series [2] the test system is F9 cells. The experiment in a line: Growth of F9 cells, cell numbers counted. In kind it is cell-based, mouse. Particulars: 50 μM, 30 hours. The gist of the method: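 F9 cells on gelatin-coated dishes in DMEM/10% FBS were treated with DMSO or 50 μM test compound for 30 h. Cells were then counted and expressed as percent of DMSO control. A separate concentration series was also run over 30 h.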

Series [3] concerns CHRM4 and SCN3A gene expression in F9 cells. It is filed as cell-based, mouse. The note with it: 10 μM, 24 hours, quantitative RT-PCR. Put shortly: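 F9 mouse teratocarcinoma cells, grown in DMEM with 10% FBS on 0.1% gelatin-coated dishes, exposed to 10 μM test compound for 24 h; dose series also run in F9 and HeLa cells. CHRM4 and SCN3A mRNA quantified by real-time RT-PCR. LSD1 siRNA-treated F9 cells served as comparison.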

Series [4] has as its system methylated H3K4 in F9 embryonic teratocarcinoma cells. The experiment in a line: Histone H3 methylation in F9 cells, Western blotting. It is filed as cell-based, mouse. The note with it: for IC50: read-out: IC50 in F9 cells (histone H3K4 methylation), various concentrations. Put shortly:
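F9 cells received 10 μM test compound for 24 h, plus a concentration series. Total histones were then extracted. Mono- and di-methylated H3K4, tri-methylated H3K4, di-methylated H3K9 and total histone H3 were probed by Western blot with specific antibodies. F9 cells given 50 nM LSD1 siRNA for 48 h served as comparison.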

Series [5] has as its target recombinant human LSD1 protein (Homo sapiens, UniProt O60341). The experiment in a line: In vitro LSD1 demethylation assay, di-methylated H3K4 peptide, mass-spectrometry. In kind it is biochemical. The note with it: read-out: half maximal inhibitory concentration (IC50) for LSD1, 30 °C, 1 hour, MS peak areas. Put shortly: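 GST-tagged human LSD1 was expressed in bacteria and purified; protein was also obtained commercially. The enzyme was incubated with di-methylated H3K4 peptide at 30 °C for 1 h, with test compound at 0–100 μM (0, 1, 2, 5, 10, 20, 50, 100 μM). Me1 and Me0 products were read by MALDI TOF/TOF MS. Conversion efficiency came from integrated product peak areas, and IC50 was fitted from conversion efficiency.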

Another series relates to mouse ES cells. The experiment in a line: Spherical growth of embryonic stem cells. It is filed as cell-based. The note with it: 50 μM, 30 hours. The gist of the method:
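Mouse ES cells, cultured on irradiated mouse embryonic fibroblasts in DMEM with 10% FBS, were treated with DMSO or 50 μM test compound for 30 h. Spherical colony growth was then examined.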

The next series concerns NCCIT cells. The experiment in a line: Growth of NCCIT cells. In kind it is cell-based, human. The note with it: 50 μM, 30 hours. The gist of the method:
(§1)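 Human pluripotent NCCIT and NTERA-2 cells, maintained in DMEM with 10% FBS, were exposed to 50 μM test compound for 30 h and growth assessed. Non-pluripotent HeLa, 293 and NIH3T3 cells were run under the same conditions.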

The subject of a further series is 293. The experiment in a line: Growth of 293 cells. In kind it is cell-based. The note with it: even at relatively high concentrations (100–200 μM).
The next series deals with NTERA-2 cells. The experiment in a line: Growth of NTERA-2 cells. In kind it is cell-based, human. Particulars: 50 μM, 30 hours. Put shortly: as §1
The next series deals with HeLa. The experiment in a line: Growth of HeLa cells. The note with it: even at relatively high concentrations (100–200 μM). In kind it is cell-based.
In a further series the test system is NIH 3T3. The experiment in a line: Growth of NIH 3T3 cells. It is filed as cell-based. The note with it: even at relatively high concentrations (100–200 μM).

Molecules are shown by their SMILES.

With `N=C(N)c1ccc(C(=O)N2CCN(C(=O)c3cc(CN4CCN(C(=N)N)CC4)cc([N+](=O)[O-])c3)CC2)cc1` [CBB1003], the “presence of compound in F9 cells after exposure” value in the series with F9 cells [1] is on record as “readily found”. In the series with F9 cells [2], the “growth of F9 cells” value is recorded as “significantly inhibit”. For the same molecule, in series [3], the “activation of CHRM4 and SCN3A expression” value is recorded as “led to the activation”. Besides, in [4] (10 μM, 24 hours), the “effect on mono- and di-methylated H3K4 in F9 cells” value was “reproducible increase”; the “effect on tri-methylated H3K4 and di-methylated H3K9 in F9 cells” value is reported as “very little effects”. Also, the IC50 in series [4] lay within 5 to 10 µM. Besides, the IC50 in [5] is 10.5 µM. For the same molecule, the “spherical growth of ES cells” value in the series on mouse ES cells is reported as “substantial inhibition”. Further, the “growth of NCCIT cells” value in the series on NCCIT cells is “inhibited”. For the same molecule, the “growth inhibition of 293 cells” value with 293 is recorded as “did not display any significant growth inhibition”. Moreover, the “growth of NTERA-2 cells” value in the series with NTERA-2 cells was “inhibited”. The “growth inhibition of HeLa cells” value in the series on HeLa is recorded as “did not display any significant growth inhibition”. Besides, the “growth inhibition of NIH 3T3 cells” value in the series with NIH 3T3 is “did not display any significant growth inhibition”.

With `COC(=O)c1cc(CN2CCN(C(=N)N)CC2)cc(C(=O)N2CCN(C(=O)c3ccc(C(=N)N)cc3)CC2)c1` [CBB1007], the “growth of F9 cells” value in the series with F9 cells [2] is “significantly inhibit”. Besides, the results for the IC50 in series [4] and in series [5] were 1 to 5 µM and 5.27 µM, respectively. Also, the “spherical growth of ES cells” value with mouse ES cells was “substantial inhibition”. Moreover, the “growth of NCCIT cells” value in the series on NCCIT cells is “inhibited”. Also, in the series on 293, the “growth inhibition of 293 cells” value is “did not display any significant growth inhibition”. Besides, the “growth of NTERA-2 cells” value in the series on NTERA-2 cells was “inhibited”. The “growth inhibition of HeLa cells” value in the series on HeLa was “did not display any significant growth inhibition”. In addition, in the series with NIH 3T3, the “growth inhibition of NIH 3T3 cells” value is “did not display any significant growth inhibition”.

Source of the values: article PMC3228901 (Cancer research, 2011).
